UPR XBP1 act = activators of adaptive arm of unfolded protein response (XBP1) | CHO-XBP1 luciferase reporter, IRE1-XBP1 UPR activation, luminescence; percent of tunicamycin response, DMSO as zero | activation, % at 20 µM | 330,000 tested, 0.33% active | AID 463104;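 active = versus positive control, 20 µM dose yields 30% or more activation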;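 also: 100% = tunicamycin at 10 µg/mL and 0% = DMSO only wells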
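Material: CHO cell line with stable XBP1 luciferase reporter; buffer or medium: F12 medium containing 10% fetal bovine serum; compound: single point, 20 µM final compound, 1% DMSO; incubation: 6 h treatment, 37 °C; measured by: glow luminescence from Steady-Glo reagent; evaluation: activation, % of tunicamycin; control set: tunicamycin high, DMSO low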
Bfl-1 A1 inh = inhibitors of the anti-apoptotic protein A1, read as caspase activation | MEF A1-2A-BIM cells, Caspase-Glo 3/7 luminescence, 3 h; percent of clofoctol response, vehicle zero | 330,000 tested, 0.066% active | AID 2462 | caspase activation, % (test concentration not listed);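 active = over half of replicate activation scores above 10%, or exactly half above 10 with the replicate mean above 10; inconclusive = replicate mean below 10 yet half the replicates above 10; inactive = over half of replicates below 10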
UPR CHOP act = apoptotic UPR (CHOP) activation; CHO-CHOP luciferase reporter, luminescence; percent of tunicamycin response over DMSO baseline; 330,000 tested, 0.34% active; activation, % at 10 µM; AID 449763;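 active = at 10 µM dose, activation of 40% or more, normalized to positive control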;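 also: 100% = tunicamycin at 10 µg/mL and 0% = DMSO alone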
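Material: CHO-CHOP cells, stable luciferase reporter of PERK-eIF2a-CHOP signalling; quantity: 500 reporter cells seeded per well; buffer or medium: F12 medium containing 10% fetal bovine serum; compound: one dose, 10 µM in 0.5% DMSO; incubation: 6 h compound treatment, 37 °C; measured by: Steady-Glo luciferase luminescence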
MC4R antag cAMP = blocks human MC4R cAMP signaling. inhibition, % at 6.5 µM. 360,000 tested, 0.48% active. P32245. MC4R-expressing cells, MTII-stimulated cAMP, LANCE TR-FRET. AID 540295;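 active = inhibition above its plate's cutoff, the mean of tested wells on that plate plus 3 SD, cut at about 29% in these data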;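 also: 0% = Melanotan II alone and 100% = Melanotan II plus saturating MCL0020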
Target sequence (P32245 whole entry, looked up): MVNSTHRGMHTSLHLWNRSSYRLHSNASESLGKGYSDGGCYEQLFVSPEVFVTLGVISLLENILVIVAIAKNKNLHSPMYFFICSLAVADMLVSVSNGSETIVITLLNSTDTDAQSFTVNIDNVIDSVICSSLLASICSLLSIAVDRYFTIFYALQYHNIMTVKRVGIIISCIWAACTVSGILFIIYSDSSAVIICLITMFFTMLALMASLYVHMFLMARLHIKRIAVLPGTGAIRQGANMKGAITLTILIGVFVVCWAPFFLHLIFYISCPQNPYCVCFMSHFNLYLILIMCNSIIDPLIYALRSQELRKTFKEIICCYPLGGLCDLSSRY
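System – human MC4R-expressing U2OS cells · Also added – Melanotan II · Dosing – one concentration, 6.5 µM nominal · Timing – 30-min compound, 1-h challenge, 1-h detection, room temperature · Measured by – Eu-cAMP/anti-cAMP TR-FRET, emission 671 nm · Replicates – singlicate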
MC4R ag barr = human MC4R agonism via beta-arrestin | U2OS MC4R beta-arrestin complementation, luminescence; percent of melanotan II response, DMSO zero | activation, % at 8.9 µM | 360,000 tested, 0.98% active;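 active = activation above a per-plate cutoff, the mean activation of sample wells on that plate plus 3 SD, cut at about 8% in these data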
Starred values were filed as active, the others as inactive; ? = inconclusive; nt = not tested or not shown. Sampled rows, rich in hits. Any-hit rate of the full collection: about 2%.

SMILES	UPR XBP1 act	Bfl-1 A1 inh	UPR CHOP act	MC4R antag cAMP	MC4R ag barr
COc1cc(NC(C)CCCN)c2nc(C)ccc2c1Oc1ccc(F)cc1 (centres undefined)	nt	nt	nt	3	2
CC(C)(C)c1ccc(C(=O)NC(=O)COC(=O)c2ccc(Br)o2)cc1	-2	0	0	12	6
Cc1cccc(NC(=O)c2cc(S(=O)(=O)N3CCCCC3)c[nH]2)c1	nt	nt	nt	2	0
COc1ccc(NC(=O)Cn2c(=O)n(CCC(=O)NCC3CCCO3)c(=O)c3cc(OC)c(OC)cc32)cc1 (centres undefined)	-5	0	1	0	0
COc1ccc(CN2CCC[C@]3(N[C@H](c4ccc(C(F)(F)F)cc4)[C@@H]4C(=O)N(C)C(=O)[C@@H]43)C2=O)cc1	nt	nt	nt	-1	0
COc1ccc(CCNC(=O)c2cc(-c3ccccc3)on2)cc1OC	3	0	1	14	9.5*
O=C(CCN1CCN(c2ccccc2)CC1)Nc1cccc(Br)c1	-5	0	1	10	8.6*
CC[C@@H](C(=O)[C@@H](C)[C@@H](O)[C@H](C)[C@@H]1O[C@@H]([C@@H](CC)C(=O)O)CC[C@@H]1C)[C@H]1O[C@]2(C=C[C@@H](O)[C@]3(CC[C@@](C)([C@H]4CC[C@](O)(CC)[C@H](C)O4)O3)O2)[C@H](C)C[C@@H]1C	nt	nt	nt	10	36*
O=C(Nc1ccc(N2CCN(Cc3ccccc3F)CC2)cc1)c1ccc([N+](=O)[O-])o1	2	2	90*	-7	-4
COc1ccc(Nc2nc(-c3ccccc3O)nc3ccccc23)cc1	1	0	-1	4	4
Cc1cccc(Nc2nc3c(S(=O)(=O)c4ccccc4)nnn3c3ccccc23)c1	5	7.4*	10	15	-1
COc1ccc(C=C2C=C(C(C)(C)C)C(=O)C(C(C)(C)C)=C2)cc1OC	-14	11*	-12	27	4
CC(=O)c1ccc(NS(=O)(=O)c2cccc3cccnc23)cc1	nt	nt	nt	-4	0
O=c1[nH]c2cc(F)ccc2c2ccc(F)cc12	nt	nt	nt	6	8
O=C(Nc1cc(Cl)cc(Cl)c1)C(c1ccccc1)N1CCCCC1 (centres undefined)	-4	0	-2	-2	7
N#CC1=C(N)OC2=C(CC/C2=C\c2ccc(F)cc2)C1c1ccc(F)cc1 (centres undefined)	6	1	116*	nt	nt
COC(=O)c1ccc(C(=O)N2CCCCCC2(C)C(=O)NC(C)C)cc1 (centres undefined)	nt	nt	nt	8	0
COc1ccc(S(=O)(=O)N2CCCCC2c2cc(C(=O)NCc3ccccc3)no2)cc1 (centres undefined)	nt	nt	nt	1	2
O=C(CSc1ccc(Cl)cc1)Nc1ccc(-c2nc3ccccc3[nH]2)cc1	1	1	2	14	10*
CC(C)c1ccc(O)c(NC(=S)NC(=O)c2ccc3c(c2)OCO3)c1	1	0	5	-5	11*
CN(C)C(=O)c1cccc(COc2ccc(N3C(N)=NC(N)=NC3(C)C)cc2Cl)c1	nt	nt	nt	5	0
COc1cccc(C(=O)O/N=C(\N)c2ccc([N+](=O)[O-])cc2)c1OC	4	0	6	1	8.6*
Cc1cc(NC(=O)Nc2ccccc2F)ccc1Br	1	-9	5	3	8.7*
CCc1ccc(N2CC(C(=O)N3CCN(S(=O)(=O)c4cccc(F)c4)CC3)CC2=O)cc1 (centres undefined)	nt	nt	nt	-8	1
CCCCn1c(=O)[nH]c(=O)c2c1nc(Cn1ncc(Cl)c(Cl)c1=O)n2CCC	-11	6.8*	-7	-38	-3
SMILES	UPR XBP1 act	Bfl-1 A1 inh	UPR CHOP act	MC4R antag cAMP	MC4R ag barr
CC1C(=O)N(Cc2cn(CC3CCCCC3)nn2)CCS(=O)(=O)N1Cc1ccc(-c2ccc(Cl)cc2)cc1 (centres undefined)	nt	nt	nt	0	0
COc1ccc(OC)c(NC(=O)c2cc(-c3ccc(C)cc3O)n[nH]2)c1	4	-2	2	2	1
CC(=O)Nc1ccc(NC(=O)CCc2nc3sc4c(c3c(=O)[nH]2)CCCC4)cc1	-1	0	0	11	-1
Cc1ccc(Oc2nc(-c3ccccc3)ncc2S(C)(=O)=O)cc1	6	-1	1	-4	8.4*
COc1cccc(-c2cnc3c(NC(C)=O)cc(-c4ccc(C(=O)NC5CC5)cc4)cn23)c1	nt	nt	nt	14	8.8*
CCC(=O)N1CCC(C)(C(=O)NCc2ccc(F)cc2)C1 (centres undefined)	nt	nt	nt	1	-2
Cc1ccc(-c2ccc(/C=C(\C#N)C(=O)Nc3cc(C)nn3-c3ccccc3)o2)cc1	46*	33*	55*	nt	nt
CCC(=O)N1CCC1(C)C(=O)Nc1ccc(Cl)c(Cl)c1 (centres undefined)	nt	nt	nt	0	-1
COc1cccc(C(=O)COC(=O)c2ccc(NC(=O)c3ccccc3)cc2)c1	-2	0	4	0	8.7*
Oc1ccc(N=Nc2ccc3c(c2)OCO3)c2ccccc12	0	-9	66*	nt	nt
O=C(CCCOc1ccccc1)Nc1ccc(Br)cc1	1	0	0	6	8.6*
CCCOc1ccc(-c2c(=O)n(OCc3ccc([N+](=O)[O-])cc3)c3ccccc3[n+]2[O-])cc1	10	-1	1	0	2
Cc1ccc(NS(=O)(=O)c2ccc(-n3cccn3)cc2)cc1C	-3	-1	1	10	9.4*
COc1ccc(C(=O)c2sc3nc(-c4ccc(OC)cc4)ccc3c2N)cc1	3	1	1	19	9.2*
O=C(CN1CCOCC1)Nc1ccc(Oc2ccccc2)cc1	3	0	2	1	-3
CC(C)(C)c1ccc(CC(=O)N2CCC2(C)C(=O)NS(=O)(=O)c2ccccc2Cl)cc1 (centres undefined)	nt	nt	nt	7	-1
C=CS(=O)(=O)c1c2cc(OC)ccc2nc2ccc(OC)cc12	nt	nt	nt	-19	0
CCCC(=O)N1CCC1(C)C(=O)Nc1ccc(OC)c(OC)c1 (centres undefined)	nt	nt	nt	2	-1
Cc1ccc(-n2ncc(Br)c(Br)c2=O)cc1	nt	nt	nt	45*	1
CCN(CC)c1ccc(/C=N/NC(=O)c2nnn(-c3nonc3N)c2CN(C)C2CCCCC2)cc1	nt	nt	nt	-4	-1
Cc1cc2c(cc1C)NC(=O)CC(C(F)(F)C(F)(F)C(F)(F)F)=N2	0	0	1	8	8.7*
CN(C)CCCNS(=O)(=O)c1ccc(N2CCC(c3ccc(Cl)cc3)=N2)cc1	75*	1	8	nt	nt
CCCCc1nnc(NC(=O)c2oc3ccccc3c2C)s1	0	0	4	-1	9.1*
COc1ccc(OC)c(S(=O)(=O)NC(C)c2ccc(-n3ccnc3)cc2)c1 (centres undefined)	-4	13*	-1	-8	-1
O=C1/C(=C/c2ccncc2)Cc2ccccc21	-2	0	0	2	-1

Screens: PubChem, several laboratories
